Experimental data from paper PMC9071996 (RSC Advances, 2019).

Columns and labels:
MDA-MB-231 cells [1] = test: MTS cytotoxicity assay, MDA-MB-231; type: cell-based; details: Homo sapiens, MDA-MB-231, 72 h, read-out: IC50 (μM) MBA-MD-231
How it was run: (§1)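 MTS viability assay in A549, MDA-MB-231 and RPMI-8226 human cancer cells. All compounds were first screened at 10 and 50 μM. Compounds that crossed a set viability threshold in this screen went on to IC50 determination.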

RPMI-8226 cells = test: MTS cytotoxicity assay, RPMI-8226; type: cell-based; details: Homo sapiens, RPMI-8226, 72 h, read-out: IC50 (μM) RPMI-8226
How it was run: as §1

A549 cells = test: MTS cytotoxicity assay, A549; type: cell-based; details: Homo sapiens, A549, 72 h, read-out: IC50 (μM) A549
How it was run: as §1

GES-1 cells = test: MTS cytotoxicity assay, normal GES-1 cells; type: cell-based; details: Homo sapiens, GES1, 72 h, read-out: IC50 (μM) GES-1
MDA-MB-231 cells [2] = test: Cell cycle assay; type: cell-based, human; details: 72 h, control 56.86%
How it was run: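 Test compound applied to MDA-MB-231 cells at 2.5, 5 and 10 μM for 72 h. Cells stained with propidium iodide, and DNA content measured by flow cytometry. Percentages of cells in each cell-cycle phase were calculated against an untreated control.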

MDA-MB-231 cells [3] = test: Annexin V-APC/7-AAD apoptosis assay; type: cell-based, human; details: 72 h, control 1.98%
How it was run: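 MDA-MB-231 cells exposed to test compound at 2.5, 5 or 10 μM for 72 h, with untreated cells as control. Cells then double-stained with Annexin V-APC and 7-AAD and analysed by flow cytometry. Annexin V+/7-AAD− cells scored as early apoptotic. 7-AAD-positive Annexin V+ cells scored as late apoptotic. Results shown as dot-plot quadrants and a histogram.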

MDA-MB-231 cells [4] = test: Intracellular ROS level; type: cell-based, human
MDA-MB-231 cells [5] = test: Mitochondrial membrane potential assay; type: cell-based, human; details: 72 h, control 3.9%
How it was run: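 Mitochondrial membrane potential measured by flow cytometry in MDA-MB-231 cells after 72 h with test compound at 2.5, 5 or 10 μM, against an untreated control. Red and green fluorescent populations were quantified. The green-fluorescent fraction was taken as cells with collapsed ΔΨm.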

MDA-MB-231 cells [6] = test: Western blot of apoptosis related proteins; type: cell-based, human; details: 2.5, 5 and 10 μM, 72 h, vs control
How it was run: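 Western blot on lysates of MDA-MB-231 cells treated for 72 h with test compound at 2.5, 5 and 10 μM, compared with untreated control. Proteins probed: Bcl-2, Bax, cytochrome C and caspase-3. β-actin served as internal reference, and band levels were analysed statistically.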

## CC12CCC(c3c(-c4ccc(Cl)cc4)nc(N)nc31)C2(C)C (stereo not drawn) [Compound 3f, 4-(4-Chlorophenyl)-8,9,9-trimethyl-5,6,7,8-tetrahydro-5,8-methanoquinazolin-2-amine]
MDA-MB-231 cells [1]
  IC50: 5 ± 0.14 µM
RPMI-8226 cells
  IC50: 8.64 ± 0.24 µM
A549 cells
  IC50: 7.65 ± 0.21 µM
GES-1 cells
  IC50: > 50 µM
MDA-MB-231 cells [2]; 2.5 μM
  percentage of cells in G0/G1 phase: 64.89%
MDA-MB-231 cells [2]; 5 μM
  percentage of cells in G0/G1 phase: 78.02%
MDA-MB-231 cells [2]; 10 μM
  percentage of cells in G0/G1 phase: 81.72%
MDA-MB-231 cells [3]; 2.5 μM
  Apoptosis rate (%) (total early and late): 9.47%
MDA-MB-231 cells [3]; 10 μM
  Apoptosis rate (%) (total early and late): 57.9%
MDA-MB-231 cells [4]; 10.0 μM, 72 h, control 5.13%
  level of ROS (DCFH-DA positive cells): 63.4%
MDA-MB-231 cells [4]; 10 μM, 63.4% vs control 5.13%
  increase of ROS level in comparison to the control group: ~12 times
MDA-MB-231 cells [5]; 2.5 μM
  Percentage (%) green fluorescence (cells with a collapsed ΔΨm): 10.4%
MDA-MB-231 cells [5]; 5 μM
  Percentage (%) green fluorescence (cells with a collapsed ΔΨm): 33.6%
MDA-MB-231 cells [5]; 10 μM
  Percentage (%) green fluorescence (cells with a collapsed ΔΨm): 53.2%
MDA-MB-231 cells [6]
  expression of anti-apoptosis protein Bcl-2: downregulated dose-dependently
  expression of caspase-3: upregulation
  expression of cytochrome C: upregulation
  expression of pro-apoptotic protein Bax: up-regulated
